In ChEMBL document CHEMBL1143761, “Synthesis and bioactivities of 6,7,8-trimethoxy-N-aryl-4-aminoquinazoline derivatives” (Bioorg Med Chem, 2007):
Activity calls are given as the source filed them. The calls are words filed in the database; no cut-off is given here.

Legend:
[1] = test system: BGC-823; experiment: Growth inhibition of human BGC823 cells after 72 hrs by MTT assay; type: functional, cell-based
How it was run: (§1)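 Cell lines were grown in RPMI 1640 with 10% fetal bovine serum and plated at 2 × 10³ cells/well. Compounds were taken up in DMSO, diluted in medium, and applied over a 1–100 range for 72 h, with 0.1% DMSO as control. MTT formazan was read at 595 nm. IC50 came from the dose–response curve, from three separate experiments each run in triplicate.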

[2] = test system: Bcap37; experiment: Growth inhibition of human Bcap37 cells after 72 hrs by MTT assay; type: functional, cell-based; how it was run: as §1
[3] = test system: A-431; experiment: Growth inhibition of human A431 cells after 72 hrs by MTT assay; type: functional, cell-based; how it was run: as §1
[4] = test system: PC-3; experiment: Growth inhibition of human PC3 cells after 72 hrs by MTT assay; type: functional, cell-based; how it was run: as §1
[5] = target: Mitogen-activated protein kinase 1 (Homo sapiens) (UniProt P28482); experiment: Inhibition of EGF-induced ERK2 phosphorylation in PC3 cells at 20 uM after 60 mins; type: cell-based; settings: PC-3
Mitogen-activated protein kinase 1 (Homo sapiens), sequence (P28482 whole entry): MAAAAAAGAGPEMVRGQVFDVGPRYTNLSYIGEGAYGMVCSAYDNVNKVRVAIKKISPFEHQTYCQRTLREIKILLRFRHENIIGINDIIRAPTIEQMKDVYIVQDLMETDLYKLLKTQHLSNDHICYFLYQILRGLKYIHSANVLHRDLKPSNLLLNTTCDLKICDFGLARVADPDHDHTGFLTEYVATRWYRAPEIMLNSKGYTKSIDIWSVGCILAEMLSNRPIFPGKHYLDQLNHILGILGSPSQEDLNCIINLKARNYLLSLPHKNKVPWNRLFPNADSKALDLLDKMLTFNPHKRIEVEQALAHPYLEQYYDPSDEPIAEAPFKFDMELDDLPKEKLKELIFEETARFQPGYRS
How it was run: (§2)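 PC3 cells were grown in RPMI 1640 with 10% FBS at 37 °C for 36–48 h, then serum-starved for 24 h. They were pretreated with compound at 20 for 60 min, then stimulated with EGF for 10 min and quenched on ice. Lysates were immunoblotted with anti-phospho-ERK1/2 monoclonal antibody overnight at 4 °C, then secondary antibody for 2–3 h at 25 °C, with ECL detection.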

[6] = target: Mitogen-activated protein kinase 3 (Homo sapiens) (UniProt P27361); experiment: Inhibition of EGF-induced ERK1 phosphorylation in PC3 cells at 20 uM after 60 mins; type: cell-based; settings: PC-3; how it was run: as §2
Mitogen-activated protein kinase 3 (Homo sapiens), sequence (P27361 whole entry): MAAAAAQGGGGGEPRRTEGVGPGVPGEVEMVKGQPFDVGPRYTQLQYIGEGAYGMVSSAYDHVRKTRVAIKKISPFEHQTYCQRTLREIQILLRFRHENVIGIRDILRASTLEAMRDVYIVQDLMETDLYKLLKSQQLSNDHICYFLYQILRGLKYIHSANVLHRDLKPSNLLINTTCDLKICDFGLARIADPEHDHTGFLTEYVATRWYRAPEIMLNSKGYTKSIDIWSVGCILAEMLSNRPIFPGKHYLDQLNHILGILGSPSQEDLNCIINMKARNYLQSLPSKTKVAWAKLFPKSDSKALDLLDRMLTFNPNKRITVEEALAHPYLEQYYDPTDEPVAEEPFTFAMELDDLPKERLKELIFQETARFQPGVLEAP

| Compound | IC50 ([1]; Homo sapiens, BGC-823, 72 h) | IC50 ([3]; Homo sapiens, A-431, 72 h) | IC50 ([4]; Homo sapiens, PC-3, 72 h) | IC50 ([1]; bgc-823) | IC50 ([4]; pc-3) | Activity [5] | Activity [6] | IC50 ([3]; a-431) | IC50 ([2]; Homo sapiens, Bcap37, 72 h) | IC50 ([2]; bcap37) |
| --- | --- | --- | --- | --- | --- | --- | --- | --- | --- | --- |
| COc1cc2c(Nc3ccccc3[N+](=O)[O-])ncnc2c(OC)c1OC | 21 µM | 31 µM | 31.2 µM | – | – | – | – | – | 29.9 µM | – |
| COc1cc2c(Nc3ccc([N+](=O)[O-])cc3)ncnc2c(OC)c1OC | 32.2 µM | 45.2 µM | 25.5 µM | – | – | – | – | – | 28.9 µM | – |
| COc1cc2c(Nc3cccc([N+](=O)[O-])c3)ncnc2c(OC)c1OC | 39 µM | 37.7 µM | 24.4 µM | – | – | – | – | – | 31.1 µM | – |
| COc1cc2c(Nc3ccc(Cl)cc3)ncnc2c(OC)c1OC | 34.4 µM | 19 µM | 31 µM | – | – | – | – | – | 52.2 µM | – |
| COc1cc2c(N[C@@H](C)c3ccccc3)ncnc2c(OC)c1OC | 11.9 µM | 12 µM | 10 µM | – | – | – | – | – | 12.9 µM | – |
| COc1cc2c(=NCc3ccccc3)[nH]cnc2c(OC)c1OC | 37.7 µM | 21.2 µM | 36.7 µM | – | – | – | – | – | 65.4 µM | – |
| COc1cc2ncnc(Nc3cccc(Br)c3)c2cc1OC | 16.8 µM | – | 8.9 µM | – | – | Active | Active | – | 13.7 µM | – |
| COc1cc2c(Nc3ccc(Br)cc3)ncnc2c(OC)c1OC | 23.8 µM | 42.1 µM | 23.4 µM | – | – | – | – | – | 31.2 µM | – |
| COc1cc2c(Nc3ccc(F)cc3)ncnc2c(OC)c1OC | 39.6 µM | 29 µM | 24.5 µM | – | – | – | – | – | 28.7 µM | – |
| COc1cc2c(N[C@H](C)c3ccccc3)ncnc2c(OC)c1OC | 12 µM | 21 µM | 18.8 µM | – | – | – | – | – | 23.2 µM | – |
| COc1cc2c(Nc3ccccc3F)ncnc2c(OC)c1OC | 36.7 µM | 72.1 µM | 18.8 µM | – | – | – | – | – | 63.2 µM | – |

Second part, led by results:

| IC50 ([1]; Homo sapiens, BGC-823, 72 h) | IC50 ([3]; Homo sapiens, A-431, 72 h) | IC50 ([4]; Homo sapiens, PC-3, 72 h) | IC50 ([1]; bgc-823) | IC50 ([4]; pc-3) | Activity [5] | Activity [6] | IC50 ([3]; a-431) | Compound | IC50 ([2]; Homo sapiens, Bcap37, 72 h) | IC50 ([2]; bcap37) |
| --- | --- | --- | --- | --- | --- | --- | --- | --- | --- | --- |
| 29.9 µM | 29.7 µM | 35.6 µM | – | – | – | – | – | COc1cc2c(Nc3cccc(F)c3)ncnc2c(OC)c1OC [listing 1 of 2 here] | 21 µM | – |
| 9.9 µM | 9 µM | 9.8 µM | – | – | – | – | – | COc1cc2c(cc1Nc1ncnc3c(OC)c(OC)c(OC)cc13)oc1ccccc12 | 8.1 µM | – |
| – | – | – | 28.9 µM | 25.3 µM | – | – | – | COc1cc2c(Nc3cccc(F)c3)ncnc2c(OC)c1OC [listing 2 of 2 here] | – | 22.1 µM |
| – | 7.6 µM | 8.9 µM | 5.8 µM | – | – | – | – | COc1cc2c(Nc3cccc(Br)c3)ncnc2c(OC)c1OC [listing 1 of 2 here] | 12.3 µM | – |
| 31 µM | 51.5 µM | 21 µM | – | – | – | – | – | COc1cc2c(Nc3ccc(Br)cc3Cl)ncnc2c(OC)c1OC | 89 µM | – |
| – | – | – | 12.1 µM | 12.6 µM | – | – | 11 µM | COc1cc2c(Nc3cccc(Br)c3)ncnc2c(OC)c1OC [listing 2 of 2 here] | – | 21 µM |
| 23.1 µM | 65.4 µM | 30 µM | – | – | – | – | – | COc1cc(Nc2ncnc3c(OC)c(OC)c(OC)cc23)cc(OC)c1OC | 76.5 µM | – |
| 19 µM | 32.1 µM | 19 µM | – | – | – | – | – | COc1cc2c(Nc3cccc(Cl)c3)ncnc2c(OC)c1OC | 21 µM | – |
| 35.4 µM | 22.2 µM | 20.1 µM | – | – | – | – | – | COc1cc2c(Nc3ccc(O)cc3)ncnc2c(OC)c1OC | 45.5 µM | – |
